What was measured:
[1] = Plasma protein binding in CD-1 mouse at 2 uM; type: ADME, cell-free; conditions: read-out: PPB (converted)
Procedure, shortened: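 Plasma protein binding measured in mouse, rat, dog and monkey plasma at 2 μM compound.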

Mus musculus [2] = assay: Inhibition of HDAC in CD1 nu/nu mouse tumor xenografted with human HCT116 cells assessed as plasma drug level causing increase in H2BK5 acetylation at 67 mg/kg, po tid after 1 hr by ELISA; type: functional, HCT-116
Mus musculus [3] = assay: Unbound Cmax in 3 week po dosed CD1 nu/nu mouse xenografted with human HCT116 cells; type: ADME, organism-based, HCT-116; conditions: in vivo, 504 h
[4] = Drug metabolism in liver microsomes (unknown origin) assessed as CYP-mediated oxidation; type: ADME
[5] = Cmax in CD1 nu/nu mouse xenografted with human HCT116 cells at 350 mg/kg, po administered biweekly for 3 weeks; type: ADME, organism-based, HCT-116; parameters: dose 350 mg/kg, route oral; conditions: in vivo
Procedure, shortened: (§1)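 HCT116 cells (5 × 10^6 per mouse) injected subcutaneously into the right flank of CD1 nu/nu mice. Once tumors reached ~325 mm3, mice were randomized into groups of 12 and dosed orally for 21 days, once daily (qd) or biweekly (biw). Vehicle was 40% v/v PEG-400 plus 25% w/v HPβCD at 20 μL/g.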

[6] = AUC (0 to 24 hrs) in CD1 nu/nu mouse xenografted with human HCT116 cells at 200 mg/kg, po qd for 3 weeks; type: ADME, organism-based, HCT-116; parameters: time < 24 hr, dose 200 mg/kg, route oral; conditions: in vivo
Procedure, shortened: (§2)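 HCT116 cells (5 × 10^6/mouse) injected sc into right flank of CD1 nu/nu mice; at ~325 mm3 tumors, randomized into groups of 12. Oral dosing 21 days, once daily or biweekly, in 40% v/v PEG-400 and 25% w/v HPβCD at 20 μL/g. […] Tumor size by caliper.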

[7] = Cmax in CD1 nu/nu mouse xenografted with human HCT116 cells at 525 mg/kg, po administered biweekly for 3 weeks; type: ADME, organism-based, HCT-116; parameters: dose 525 mg/kg, route oral; conditions: in vivo; procedure, shortened: as §1
[8] = Volume of distribution at steady state in rhesus monkey at 0.5 mg/kg, iv; type: ADME, organism-based, Macaca mulatta; parameters: dose 0.5 mg/kg, route intravenous; conditions: in vivo, read-out: Vdss
Procedure, shortened: (§3)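 Intravenous dosing at 5 (mouse), 2 (rat), 0.5 (dog) and 0.5 (monkey) mg/kg. Plasma clearance, steady-state volume of distribution and half-life derived from the plasma profile.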

in vivo [9] = conditions: CD1 nu/nu, mouse, po, 525 mg/kg
Mus musculus [10] = assay: Inhibition of HDAC in CD1 nu/nu mouse tumor xenografted with human HCT116 cells assessed as plasma drug level causing increase in H2BK5 acetylation at 100 mg/kg, po bid after 4 hrs by ELISA; type: functional, HCT-116
[11] = Oral bioavailability in beagle dog at 1 mg/kg; type: ADME, organism-based, Canis lupus familiaris; conditions: in vivo
Mus musculus [12] = assay: Inhibition of HDAC in CD1 nu/nu mouse tumor xenografted with human HCT116 cells assessed as plasma drug level causing increase in H2BK5 acetylation at 67 mg/kg, po tid after 48 hrs by ELISA; type: functional, HCT-116
[13] = Drug metabolism in dog hepatocytes assessed as hydrolysis of oxazolidinone group; type: ADME, cell-based, Canis lupus familiaris, Hepatocyte
Mus musculus [14] = assay: Inhibition of HDAC in CD1 nu/nu mouse tumor xenografted with human HCT116 cells assessed as plasma drug level causing increase in H2BK5 acetylation at 200 mg/kg, po qd after 24 hrs by ELISA; type: functional, HCT-116
Mus musculus [15] = assay: Inhibition of HDAC in CD1 nu/nu mouse tumor xenografted with human HCT116 cells assessed as plasma drug level causing increase in H2BK5 acetylation at 67 mg/kg, po tid after 4 hrs by ELISA; type: functional, HCT-116
Mus musculus [16] = assay: Inhibition of HDAC in CD1 nu/nu mouse tumor xenografted with human HCT116 cells assessed as plasma drug level causing increase in H2BK5 acetylation at 200 mg/kg, po qd after 48 hrs by ELISA; type: functional, HCT-116
Mus musculus [17] = assay: Inhibition of HDAC in CD1 nu/nu mouse tumor xenografted with human HCT116 cells assessed as plasma drug level causing increase in H2BK5 acetylation at 200 mg/kg, po qd after 4 hrs by ELISA; type: functional, HCT-116
[18] = Drug metabolism in rat hepatocytes; type: ADME, cell-based, Hepatocyte
[19] = Volume of distribution at steady state in beagle dog at 0.5 mg/kg, iv; type: ADME, organism-based, Canis lupus familiaris; parameters: dose 0.5 mg/kg, route intravenous; conditions: in vivo, read-out: Vdss; procedure, shortened: as §3
Rattus norvegicus = assay: Dose normalized AUC in Sprague-Dawley rat at 4 mg/kg, po; type: ADME, organism-based; parameters: dose 4 mg/kg, route oral; conditions: in vivo
Procedure, shortened: (§4)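 Oral exposure, dose-normalized (μM·h·kg/mg), from a PK study also run with iv dosing (rat 2 mg/kg iv, 4 mg/kg po; monkey 0.5 mg/kg iv, 1 mg/kg po). Plasma clearance, Vdss, half-life and oral bioavailability also derived.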

Rhesus monkey = assay: Dose normalized AUC in rhesus monkey at 1 mg/kg, po; type: ADME, organism-based, Macaca mulatta; parameters: dose 1 mg/kg, route oral; conditions: in vivo; procedure, shortened: as §4
[20] = AUC (0 to 24 hrs) in CD1 nu/nu mouse xenografted with human HCT116 cells at 150 mg/kg, po qd for 3 weeks; type: ADME, organism-based, HCT-116; parameters: time < 24 hr, dose 150 mg/kg, route oral; conditions: in vivo; procedure, shortened: as §2
[21] = Cmax in CD1 nu/nu mouse xenografted with human HCT116 cells at 200 mg/kg, po qd for 3 weeks; type: ADME, organism-based, HCT-116; parameters: dose 200 mg/kg, route oral; conditions: in vivo; procedure, shortened: as §1
[22] = Volume of distribution at steady state in CD-1 mouse at 5 mg/kg, iv; type: ADME, organism-based; parameters: dose 5 mg/kg, route intravenous; conditions: in vivo, read-out: Vdss; procedure, shortened: as §3
[23] = Plasma clearance in rhesus monkey at 0.5 mg/kg, iv; type: ADME, organism-based, Macaca mulatta; parameters: dose 0.5 mg/kg, route intravenous; procedure, shortened: as §3
HCT-116 = assay: cells; type: functional, Homo sapiens
Mus musculus [24] = assay: Dose normalized AUC in CD-1 mouse at 10 mg/kg, po; type: ADME, organism-based; parameters: dose 10 mg/kg, route oral; conditions: in vivo
in vivo [25] = conditions: CD1 nu/nu, mouse, po, 875 mg/kg
[26] = Plasma clearance in CD-1 mouse at 5 mg/kg, iv; type: ADME, organism-based; parameters: dose 5 mg/kg, route intravenous; procedure, shortened: as §3
in vivo [27] = conditions: CD1 nu/nu, mouse, po, 150 mg/kg
[28] = Oral bioavailability in rhesus monkey at 1 mg/kg; type: ADME, organism-based, Macaca mulatta; conditions: in vivo
Mus musculus [29] = assay: Inhibition of HDAC in CD1 nu/nu mouse tumor xenografted with human HCT116 cells assessed as plasma drug level causing increase in H2BK5 acetylation at 67 mg/kg, po tid after 8 hrs by ELISA; type: functional, HCT-116

fraction unbound at 2 µM [1]: 0.015 | fCmax (Mus musculus [3]): 240 nM | Drug metabolism [4]: metabolite_notdetected | Cmax [5]: 32.8 µM | AUC at 24 h [6]: 371 µM·h | Cmax [7]: 56.8 µM | Vd [8]: 7.8 L/kg | concentration at 24 h (in vivo [9]): 9.4 µM | bioavailability [11]: 17% | Drug metabolism [13]: metabolite_notdetected | Drug metabolism [18]: metabolite_notdetected | Vd [19]: 2.2 L/kg | AUC/dose (Rattus norvegicus): 3 µM·kg·h/mg | AUC/dose (Rhesus monkey): 1.8 µM·kg·h/mg | AUC at 24 h [20]: 208 µM·h | Cmax [21]: 40.4 µM | Vd [22]: 2.1 L/kg | clearance [23]: 27 mL/min/kg | GI90 (HCT-116): 367 nM | AUC/dose (Mus musculus [24]): 1.1 µM·kg·h/mg | concentration at 24 h (in vivo [25]): 19.3 µM | clearance [26]: 27 mL/min/kg | concentration at 24 h (in vivo [27]): 3.3 µM | bioavailability [28]: 100%
Compound: Nc1ccc(-c2cccs2)cc1NC(=O)c1ccc(N2CCC3(CC2)CNC(=O)O3)nc1
INH (Mus musculus [2]): 14.9 µM | INH (Mus musculus [10]): 9.6 µM | INH (Mus musculus [12]): 0.1 µM | INH (Mus musculus [14]): 0.2 µM | INH (Mus musculus [15]): 13.8 µM | INH (Mus musculus [16]): 0.2 µM | INH (Mus musculus [17]): 17.2 µM | GI25 (HCT-116): 50 nM | GI75 (HCT-116): 188 nM | INH (Mus musculus [29]): 8.2 µM

From ChEMBL document CHEMBL3286368, “Delayed and Prolonged Histone Hyperacetylation with a Selective HDAC1/HDAC2 Inhibitor” (ACS Med Chem Lett, 2014)
